According to publication PMC6373376 (Clinical Pharmacokinetics, 2018):
Like-named read-outs stand apart in the source and are kept apart here.

How the values were obtained:
[1] = type: in vivo, human; conditions: for Tlag / Tmax: median (range)
[2] = type: in vivo, human; conditions: for T½ / Tlag / AUC(0-t) / AUC(0-inf) / Cmax / Tmax / half-life / Vd/F: Study B part 1, siponimod 0.25 mg single dose; for AUC / AUC(0-t) / AUC(0-inf) / Cmax / Tmax / half-life / Vd/F: human, plasma, oral, 0.25 mg; for AUC: AUC24, Study B part 1, siponimod 0.25 mg single dose; for AUC(0-t): AUClast; for half-life: T½; for Vd/F: VZ/F
[3] = type: in vivo, human
[4] = Study A: safety/tolerability; type: in vivo, human
Method in brief: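 Healthy adults; open-label, two-period, single-sequence design. Period 1: single oral 4 mg test compound on day 1. Period 2: azole CYP2C9 inhibitor 200 mg twice on day 1, then 200 mg once daily days 2–19, with 4 mg test compound on day 3. Washout 14–21 days. Safety covered all AEs and SAEs, physical exams, vital signs, ECG and lab tests, in everyone given at least one dose.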

[5] = Study B: safety/tolerability; type: in vivo, human
Method in brief: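 Healthy subjects genotyped for CYP2C9. Part 1: single oral 0.25 mg test compound to *1/*1 (n = 12), *2/*3 (n = 6) and *3/*3 (n = 6), then 42-day washout. Part 2: poor metabolisers only, 0.25 mg on days 1–2 and 0.5 mg on day 3. Safety covered all AEs and SAEs, cardiac monitoring, haematology, blood chemistry and urinalysis, in all dosed subjects.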

[6] = same dosing regimen, ref unpublished data; cited from earlier work
[7] = cited from earlier work
[8] = cited from earlier work; remark: listed apart in the source
CYP2C9 = conditions: cited from earlier work
CYP3A4 = conditions: cited from earlier work
[9] = cited from earlier work; remark: listed apart in the source
[10] = CYP2C9*1/*1, geometric mean (CV%)
[11] = CYP2C9*2/*3, geometric mean (CV%)
[12] = CYP2C9*3/*3, geometric mean (CV%)
[13] = single-ascending dose 0.1–75 mg

For `CCc1cc(/C(C)=N/OCc2ccc(C3CCCCC3)c(C(F)(F)F)c2)ccc1CN1CC(C(=O)O)C1` [Siponimod], the “Increase in Cmax in the presence of fluconazole” value ([1]; Study A) was 10%, the Tlag ([1]; Study A, siponimod 4 mg + steady-state fluconazole) was 0 (0–0) h and the CL/F ([1]; Study A, siponimod 4 mg alone, geometric mean (CV%)) was 3.6 L/h. For the same molecule, the Tlag ([1]; Study A, siponimod 4 mg alone) was 0.25 (0–0.5) h, the Tmax ([1]; Study A, siponimod 4 mg alone) was 4.0 (2.0–8.1) h and the AUC(0-inf) ([1]; human, plasma, oral, 4 mg) was 1120 ng·h/mL. For the same molecule, the Cmax ([1]; human, plasma, oral, 4 mg) was 31.2 ng/mL, the Vd/F ([1]; human, plasma, oral, 4 mg) was 210 L and the Tmax ([1]; human, plasma, oral, 4 mg, Tmax, Study A, siponimod 4 mg alone) was roughly 4 h. For the same molecule, the AUC(0-t) ([1]; human, plasma, po, 4 mg) was 1110 ng·h/mL, the T½ [2, 10] was 28.1 (18.5) h and the Tlag ([2]; CYP2C9*1/*1, median (range)) was 0.25 (0.00–0.50) h. The T½ [2, 11] was 50.9 (31.7) h, the Tlag ([2]; CYP2C9*2/*3, median (range)) was 0.25 (0.00–0.50) h and the Tlag ([2]; CYP2C9*3/*3, median (range)) was 0.50 (0.00–0.50) h. The AUC [2, 10] was 31.6 ng·h/mL, the AUC [2, 11] was 44.7 ng·h/mL and the AUC [2, 12] was 42.7 ng·h/mL. It also gave an AUC(0-t) [2, 10] of 68.6 ng·h/mL, an AUC(0-t) [2, 11] of 140 ng·h/mL and an AUC(0-t) [2, 12] of 266 ng·h/mL. It also gave an AUC(0-inf) [2, 10] of 70.5 ng·h/mL, an AUC(0-inf) [2, 11] of 144 ng·h/mL and an AUC(0-inf) [2, 12] of 271 ng·h/mL. The Cmax [2, 11] was 2.45 ng/mL, the Cmax [2, 12] was 2.35 ng/mL and the Tmax ([2]; CYP2C9*1/*1, median (range)) was 4 h. The Tmax ([2]; CYP2C9*2/*3, median (range)) was 5 h, the Tmax ([2]; CYP2C9*3/*3, median (range)) was 4 h and the half-life [2, 11] was 51 h. It also gave a half-life [2, 12] of 126 h, a Vd/F [2, 10] of 144 L and a Vd/F [2, 11] of 127 L. The Vd/F [2, 12] was 167 L, the “AUC24 on day 3 higher versus the dose titration study data” value ([3]; Study B part 2, CYP2C9*2/*3, comparison with ref 15) was 1.4 fold and the “AUC24 on day 3 higher versus the dose titration study data” value ([3]; Study B part 2, CYP2C9*3/*3, comparison with ref 15) was 1.7 fold. It also gave a Tmax ([3]; human, plasma, po, 0.5 mg) of 6 h, an AUC ([3]; human, plasma, po, 0.5 mg, AUC24, Study B part 2, day 3, CYP2C9*2/*3, mean) of 125 ng·h/mL and an AUC ([3]; human, plasma, po, 0.5 mg, AUC24, Study B part 2, day 3, CYP2C9*3/*3, mean) of 148 ng·h/mL. For the same molecule, the “Deaths or SAEs” value ([4]; Study A) was “No deaths or SAEs were reported”, the “Subjects who experienced AEs” value ([4]; Study A period 1, siponimod 4 mg alone) was 79% and the “Subjects who experienced AEs” value ([4]; Study A period 2, siponimod + fluconazole) was 73%. The “Deaths or SAEs” value ([5]; Study B) was “No deaths or SAEs were reported”, the “Subjects reporting at least one AE” value ([5]; Study B part 2, 12 subjects) was 25% and the “Headache (most prevalent AE) incidence” value ([5]; Study B, in both parts) was 8.3%. For the same molecule, the “Tmax observed in historical data” value [6] was 1.35 h, the “Single-dose maximum tolerated dose (MTD)” value ([7]; healthy subjects, single-ascending dose range study, ref unpublished data) was 25 mg and the “Earliest time measurable in plasma postdose” value ([7]; single-ascending dose 0.1–75 mg, 98 healthy subjects) was 0.25 h. The “Time at which Cmax was reached postdose” value [7, 13] was 3 to 8 h, the “Time at which Cmax was reached, minimum–maximum” value [7, 13] was 0.25 to 24 h and the “T½, mean range” value ([7]; single-ascending dose study, ref unpublished data) was 27 to 57 h. For the same molecule, the “Tolerability of multiple doses” value ([8]; doses up to 20 mg daily for 28 days) was “well tolerated”, the “Time to steady-state of plasma siponimod” value ([8]; multiple-ascending dose 0.3–20 mg, 28 days, 48 healthy subjects) was “approximately 6 days” and the “Effective elimination half-life (T½)” value ([8]; multiple-ascending dose 0.3–20 mg, range) was 22 to 38 h. The “Contribution of CYP2C9 to metabolism (formation of M5)” value (CYP2C9) was 79.2%, the “Contribution of the CYP2C9 pathway to total metabolic clearance (fm)” value (CYP2C9; determined in vitro) was 79% and the “Contribution of CYP3A4 to metabolism (formation of M5)” value (CYP3A4) was 18.5%. The “Predicted increase in siponimod AUC in the presence of fluconazole” value ([9]; SimCYP simulation) was “two to three” and the “First-pass effect estimated by SimCYP” value ([9]; ref unpublished data) was ~5 % of the administered dose.
